Results as given in publication PMC2882864 (Cancer research, 2010).

Columns and labels:
Human RPA = Human RPA (Homo sapiens, UniProt P27694); assay: EMSA of RPA binding to 5'-32P-labeled 34-base ssDNA; settings: for inhibition of RPA DNA binding in vitro (in words): EMSA
How it was run: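 Purified human RPA (25 nM) with 25 nM 5'-32P-labelled 34-base DNA in 20 µL reactions; test compound dissolved in DMSO. Bound and free DNA were resolved by electrophoretic mobility shift.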

[1] = tested on: Xeroderma Pigmentosum Group A protein (XPA); assay: XPA DNA binding in an ELISA format; settings: data not shown
H460 NSCLC cell line = assay: Annexin V/PI flow cytometry cell viability; type: cell-based; settings: H460, increasing concentrations, 48 hours
[2] = tested on: peripheral blood mononuclear cells (PBMCs); assay: Cytotoxicity in freshly isolated PBMCs; type: cell-based; settings: freshly isolated non-cancerous cells, data not shown
H460 cells [3] = assay: Combination index analysis with cisplatin or etoposide; type: cell-based; settings: H460, 48 hours, all fractions of cells affected
How it was run: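 H460 cells plated at 1 × 10⁴ cells/cm² for 24 h, then treated concurrently with increasing concentrations of cisplatin or etoposide plus test compound (DMSO stock) for 48 h. Adherent and non-adherent cells were collected and stained with annexin V-FITC/PI, then read by flow cytometry. The combination index was derived by Chou–Talalay analysis across fractions of cells affected.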

H460 cells [4] = assay: Cell cycle distribution; type: cell-based
How it was run: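 H460 cells arrested with 0.8 µg/mL nocodazole for 12 h, washed, then given vehicle or 100 µM test compound for 4, 8 or 12 h; asynchronous cells treated 3 h. 10 µM BrdU added for final 2 h (released) or final hour (asynchronous). Fixed in 70% EtOH; PI 1 µg/mL with RNaseA; DNA denatured in 2 M HCl; anti-BrdU then AlexaFluor 488 secondary; FL2-A (PI) and FL1 (BrdU) flow read-out.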

RPA in H460 cells = assay: Indirect immunofluorescence of RPA p34; type: cell-based; settings: H460, 50 µM, 3 hours, versus vehicle
How it was run: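 H460 cells on chamber slides got test compound or vehicle for 3 h. They were fixed in 4% paraformaldehyde (25 °C, 3 min) and permeabilised in 0.2% Triton X-100 (2 min, 4 °C), then blocked in 15% FBS for 1 h. Staining: anti-RPA p34 (1:500, 1 h), Alexa Fluor-594 anti-mouse (1:300, 1 h), then 300 nM DAPI. Imaged by fluorescence microscopy; staining quantified by image analysis.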

[5] = tested on: RPA foci / DNA-PKcs phosphorylation; assay: Etoposide-induced RPA foci and DNA-PKcs serine 2056 phosphorylation; type: cell-based; settings: co-treatment with etoposide

Chain of Human RPA (P27694 whole entry): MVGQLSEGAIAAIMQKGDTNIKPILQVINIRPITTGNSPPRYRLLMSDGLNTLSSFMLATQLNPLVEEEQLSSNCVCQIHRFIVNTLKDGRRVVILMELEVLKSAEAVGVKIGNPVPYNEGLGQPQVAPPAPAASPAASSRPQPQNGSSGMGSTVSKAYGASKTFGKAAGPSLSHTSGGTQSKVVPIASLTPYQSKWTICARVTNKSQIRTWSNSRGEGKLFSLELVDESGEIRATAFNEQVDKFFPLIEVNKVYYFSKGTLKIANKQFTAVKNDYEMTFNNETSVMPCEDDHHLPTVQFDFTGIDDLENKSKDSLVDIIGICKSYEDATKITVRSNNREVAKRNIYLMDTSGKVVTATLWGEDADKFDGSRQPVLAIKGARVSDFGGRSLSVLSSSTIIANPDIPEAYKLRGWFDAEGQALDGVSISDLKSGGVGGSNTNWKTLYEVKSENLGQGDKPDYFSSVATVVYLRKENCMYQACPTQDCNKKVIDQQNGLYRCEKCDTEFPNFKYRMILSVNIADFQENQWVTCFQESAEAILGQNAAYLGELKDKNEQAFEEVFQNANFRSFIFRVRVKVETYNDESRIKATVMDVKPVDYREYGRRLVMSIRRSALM
Chain of Human RPA (P15927 whole entry partner): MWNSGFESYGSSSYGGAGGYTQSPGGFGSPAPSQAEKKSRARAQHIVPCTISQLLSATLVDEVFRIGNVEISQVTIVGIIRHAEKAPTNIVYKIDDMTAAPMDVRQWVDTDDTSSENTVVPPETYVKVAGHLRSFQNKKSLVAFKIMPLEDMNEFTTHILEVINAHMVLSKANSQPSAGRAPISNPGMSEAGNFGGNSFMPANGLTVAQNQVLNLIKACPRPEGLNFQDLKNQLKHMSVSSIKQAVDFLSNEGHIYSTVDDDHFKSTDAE
Chain of Human RPA (P35244 whole entry partner): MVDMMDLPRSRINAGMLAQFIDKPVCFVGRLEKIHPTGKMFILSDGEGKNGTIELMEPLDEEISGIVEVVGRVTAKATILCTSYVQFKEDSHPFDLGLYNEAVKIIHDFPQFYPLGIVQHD

Row | inhibition of RPA DNA binding in vitro (in words) (Human RPA) | Structure (SMILES) | competition of RPA from pre-bound DNA (Human RPA; data not shown) | effect on XPA binding [1] | PI staining (membrane integrity) (H460 NSCLC cell line) | annexin V staining (apoptosis) (H460 NSCLC cell line) | cytotoxic activity in PBMCs [2] | interaction with etoposide (combination index analysis) (H460 cells [3]) | BrdU incorporation after release from nocodazole arrest (H460 cells [4]; H460, 100 µM, 10 µM BrdU final 2 hours) | S-phase entry after release from nocodazole G2 arrest (H460 cells [4]; H460, 100 µM, 12 hours post release) | BrdU incorporation in asynchronous cells (H460 cells [4]; H460, 3 hours treatment, BrdU final hour) | cell cycle distribution (H460 cells [4]; H460, 48 hours) | intensity of RPA staining (RPA in H460 cells) | etoposide-induced RPA foci and DNA-PKcs phosphorylation on co-treatment [5]
1 | – | CCOc1ccc2cc(C3CC(c4ccc(Br)cc4)=NN3C(=O)CCC(=O)O)c(Cl)nc2c1 (centres unmarked) [TDRL-505] | unable to compete RPA away from DNA | no inhibitory activity was observed | concentration dependent increase | Minimal annexin V staining | minimal cytotoxic activity | synergistic activity | no BrdU incorporation was observed | did not enter S-phase | small but distinct differences | increase in the proportion of cells in G1-phase | decrease in the intensity of RPA staining | slight increase
2 | no inhibition | CCN(CC)c1ccc(C2CC(c3ccc(Br)cc3)=NN2C(=O)CCC(=O)O)cc1 (centres unmarked) [TDRL-518] | – | – | – | – | – | – | – | – | – | – | – | –
3 | modest in vitro RPA inhibition | COc1ccc(-c2nn(-c3ccccc3)cc2C2CC(c3ccc(Br)cc3)=NN2C(=O)CCC(=O)O)cc1 (centres unmarked) [TDRL-523] | – | – | – | – | – | – | – | – | – | – | – | –
